According to ChEMBL document CHEMBL1153725, “Tetrahydroquinoline derivatives as CRTH2 antagonists” (Bioorg Med Chem Lett, 2009):

Legend:
[1] = biological target: T1, Prostaglandin D2 receptor (Homo sapiens, UniProt Q13258); experiment: Displacement of [3H]PGD2 from human DP receptor expressed in 293 cells by scintillation counting in presence of 0.5% BSA; format: cell-based, HEK293
T1 sequence (Q13258 whole entry): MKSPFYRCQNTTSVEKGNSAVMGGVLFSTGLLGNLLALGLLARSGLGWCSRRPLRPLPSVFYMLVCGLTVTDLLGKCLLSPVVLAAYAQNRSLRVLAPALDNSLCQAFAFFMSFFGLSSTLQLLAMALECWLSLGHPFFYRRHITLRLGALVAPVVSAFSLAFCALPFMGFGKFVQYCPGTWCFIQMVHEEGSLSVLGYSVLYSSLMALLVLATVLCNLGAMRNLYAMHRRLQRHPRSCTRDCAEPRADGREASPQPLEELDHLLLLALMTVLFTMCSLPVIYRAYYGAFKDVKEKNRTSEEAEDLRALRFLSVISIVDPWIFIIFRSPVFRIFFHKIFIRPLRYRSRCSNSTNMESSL
Procedure, shortened: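 hDP binding on stably transfected 293 cells. [3H]-PGD2 incubated with 293(hDP) cells and increasing compound concentrations in buffer with 0.5% BSA. After washing, remaining bound radioligand counted by scintillation, and IC50 read as the concentration giving 50% inhibition. Means of three experiments.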

[2] = biological target: T2, Prostaglandin D2 receptor 2 (Homo sapiens, UniProt Q9Y5Y4); experiment: Displacement of [3H]PGD2 from human CRTH2 receptor expressed in 293 cells by scintillation counting in presence of 50% human plasma; format: cell-based, HEK293
T2 sequence (Q9Y5Y4 whole entry): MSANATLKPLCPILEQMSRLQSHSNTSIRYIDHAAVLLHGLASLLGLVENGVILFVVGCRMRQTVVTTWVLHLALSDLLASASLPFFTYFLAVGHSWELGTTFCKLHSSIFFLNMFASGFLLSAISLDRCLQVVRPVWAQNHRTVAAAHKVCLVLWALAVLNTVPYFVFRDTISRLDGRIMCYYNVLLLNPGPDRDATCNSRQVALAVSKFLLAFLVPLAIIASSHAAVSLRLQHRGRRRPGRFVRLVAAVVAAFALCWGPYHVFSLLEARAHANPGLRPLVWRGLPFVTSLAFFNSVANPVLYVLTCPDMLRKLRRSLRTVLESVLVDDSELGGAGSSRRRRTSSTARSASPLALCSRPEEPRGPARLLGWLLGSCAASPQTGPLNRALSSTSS
Procedure, shortened: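 Whole-cell binding on 293 cells stably transfected with hCRTH2, run in binding buffer containing 50% human plasma. [3H]-PGD2 incubated with cells and rising compound concentrations. After washing, cell-bound label measured by scintillation counting, and IC50 taken as the concentration halving binding. Means of three experiments.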

[3] = biological target: T2, Prostaglandin D2 receptor 2; experiment: Displacement of [3H]PGD2 from human CRTH2 receptor expressed in 293 cells by scintillation counting in presence of 0.5% BSA; format: cell-based, HEK293
Procedure, shortened: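 Whole-cell binding on 293 cells stably transfected with hCRTH2. [3H]-PGD2 incubated with cells plus increasing compound concentrations in binding buffer containing 0.5% BSA. Cells washed, bound label counted by scintillation, and the concentration giving 50% inhibition of binding taken as IC50. Means of three experiments.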

Eosinophil = experiment: Inhibition of PGD2-induced human eosinophil shape change by flow cytometry; format: functional, cell-based
Procedure, shortened: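 Enriched human eosinophils at 10^6 cells/mL in PBS with Ca2+/Mg2+, 0.1% BSA, 10 mM Hepes, 10 mM glucose. Antagonist or vehicle (0.05% DMSO) applied 10 min at room temperature, then 10 nM PGD2 for 10 min at 37 °C. Response expressed as % of maximal PGD2 response. Means of two experiments.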

SMILES | IC50 [3] [µM] | other results
C[C@H]1C[C@@H](N(C(=O)CCC(=O)O)c2ccccc2)c2ccccc2N1C(=O)c1ccccc1 | 0.003 | IC50 [1]: > 10 µM; IC50 [2]: 0.009 µM; IC50 (Eosinophil): 0.00077 µM
CC(=O)N(c1ccccc1)[C@H]1C[C@@H](C)N(C(=O)c2ccccc2)c2ccccc21 | 0.42 | IC50 [2]: > 10 µM
CC(=O)N(c1ccccc1)C1CC(C)Nc2ccccc21 (racemic) | > 50 | –
CCN(C(C)=O)C1CC(C)N(C(=O)c2ccccc2)c2ccccc21 (racemic) | 0.25 | –
CC(=O)N(c1ccccc1)C1CC(C)N(Cc2ccccc2)c2ccccc21 (racemic) | 0.2 | –
CC(=O)N(c1ccccc1)C1CC(C)N(C(=O)Cc2ccccc2)c2ccccc21 (racemic) | 1.75 | –
CC1CC(Nc2ccccc2)c2ccccc2N1C(=O)c1ccccc1 (racemic) | > 50 | –
CCN(c1ccccc1)C1CC(C)N(C(=O)c2ccccc2)c2ccccc21 (racemic) | 3.17 | –
CC1CC(N(c2ccccc2)S(=O)(=O)c2ccccc2)c2ccccc2N1C(=O)c1ccccc1 (racemic) | 5.5 | –
CC(=O)N(c1ccccc1)C1CC(C)N(C(=O)c2ccc(Oc3ccccc3)cc2)c2ccccc21 (racemic) | 0.013 | –
COc1ccc(C(=O)N2c3ccccc3C(N(C(C)=O)c3ccccc3)CC2C)cc1 (racemic) | 0.028 | IC50 [2]: 0.13 µM
CC(=O)N(c1ccccc1)C1CC(C)N(C(=O)c2ccc(Cl)cc2)c2ccccc21 (racemic) | 0.093 | –
CC(=O)N(c1ccccc1)C1CC(C)N(C(=O)c2ccc(C(C)(C)C)cc2)c2ccccc21 (racemic) | 0.034 | –
CC1CC(N(C(=O)CC(=O)O)c2ccccc2)c2ccccc2N1C(=O)c1ccccc1 (racemic) | 0.54 | –
CC(=O)N(c1ccccc1)C1CC(C)N(C(=O)c2cccc(C)c2)c2ccccc21 (racemic) | 0.074 | –
CC1CC(N(C(=O)CCC(=O)O)c2ccccc2)c2ccccc2N1C(=O)c1ccccc1 (racemic) | 0.005 | IC50 [2]: 0.028 µM
CC1CC(N(C(=O)CCC(=O)ON)c2ccccc2)c2ccccc2N1C(=O)c1ccccc1 (racemic) | 0.029 | –

Continued, in another order:

IC50 [3] [µM] | SMILES | other results
0.017 | CC(=O)N(c1ccccc1)[C@@H]1C[C@H](C)N(C(=O)c2ccccc2)c2ccccc21 | IC50 [1]: > 10 µM; IC50 [2]: 0.44 µM; IC50 (Eosinophil): 0.141 µM
0.4 | C[C@@H]1C[C@H](N(C(=O)CCC(=O)O)c2ccccc2)c2ccccc2N1C(=O)c1ccccc1 | IC50 [2]: 0.039 µM
3.62 | CC(=O)NC1CC(C)N(C(=O)c2ccccc2)c2ccccc21 (racemic) | –
0.43 | CC(=O)N(Cc1ccccc1)C1CC(C)N(C(=O)c2ccccc2)c2ccccc21 (racemic) | –
0.91 | CC(=O)N(c1ccccc1)C1CC(C)N(C(=O)OCc2ccccc2)c2ccccc21 (racemic) | –
0.21 | CC(=O)N(c1ccccc1)C1CC(C)N(C(=O)/C=C/c2ccccc2)c2ccccc21 (racemic) | –
0.105 | CC1CC(N(C(=O)c2ccccc2)c2ccccc2)c2ccccc2N1C(=O)c1ccccc1 (racemic) | –
0.026 | CC(=O)N(c1ccccc1)C1CC(C)N(C(=O)c2ccc(OC(F)(F)F)cc2)c2ccccc21 (racemic) | IC50 [2]: > 10 µM
0.043 | CC(=O)N(c1ccccc1)[C@@H]1C[C@H](C)N(C(=O)c2ccccc2)c2ccccc21 (racemic) | IC50 [2]: 1.05 µM
> 10 | CC(=O)N(c1ccccc1)[C@H]1C[C@H](C)N(C(=O)c2ccccc2)c2ccccc21 (racemic) | –
0.022 | CC1CC(N(C(=O)CCCC(=O)O)c2ccccc2)c2ccccc2N1C(=O)c1ccccc1 (racemic) | –
2.28 | CC1CC(N(C(=O)/C=C/C(=O)O)c2ccccc2)c2ccccc2N1C(=O)c1ccccc1 (racemic) | –
40.3 | CC1CC(N(C(=O)c2cccc(C(=O)O)c2)c2ccccc2)c2ccccc2N1C(=O)c1ccccc1 (racemic) | –
1.42 | CC(=O)N(c1ccccc1)C1CC(C)N(C(=O)c2ccccc2C)c2ccccc21 (racemic) | –
1.46 | CCCCC(=O)N1c2ccccc2C(N(C(C)=O)c2ccccc2)CC1C (racemic) | –
62 | CC(=O)N(c1ccccc1)C1CC(C)N(S(=O)(=O)c2ccccc2)c2ccccc21 (racemic) | –
0.041 | CC(=O)N(c1ccccc1)C1CC(C)N(C(=O)c2ccc(C)cc2)c2ccccc21 (racemic) | –
0.064 | CCCCC(=O)N(c1ccccc1)C1CC(C)N(C(=O)c2ccccc2)c2ccccc21 (racemic) | –
0.092 | CC(=O)N(c1ccccc1)C1CC(C)N(C(=O)c2ccc(C)c(C)c2)c2ccccc21 (racemic) | –
